Shown are actives, neighbours in structure and some others; about 5% of the full set was active somewhere.
T cruzi repl: T. cruzi replication inhibition; T. cruzi beta-gal in NIH3T3, luminescence, 90 h; inhibition, % (test concentration not listed); 300,000 tested, 1.4% active; AID 1885;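 active = mean inhibition across valid replicates above about 55%, limit read from the data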;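 also: signal also drops with host cell toxicity which is not excluded here; 0% = plate median of DMSO wells and 100% = zero luminescence signal; higher percent means less beta-gal luminescence so fewer parasites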
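assay system = mouse NIH/3T3 fibroblasts infected with β-gal-expressing T. cruzi Tulahuen C4 | input = 5,000 NIH/3T3 host cells per well | buffer or medium = DMEM plus 2% FBS | timing = 3 h host attachment, then at least 90 h co-culture | measured by = GalScreen luminescence, 60 min | evaluation = luminescence reflecting intracellular parasite burden, expressed as percent inhibition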
XBP1 UPR activ: activators of adaptive arm of unfolded protein response (XBP1). 330,000 tested, 0.33% active. AID 463104. CHO-XBP1 luciferase reporter, IRE1-XBP1 UPR activation, luminescence; percent of tunicamycin response, DMSO as zero. activation, % at 20 µM;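 active = versus positive control, 20 µM dose yields 30% or more activation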;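 also: 100% = tunicamycin at 10 µg/mL and 0% = DMSO only wells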
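incubation = overnight seeding at 37 °C, 6 h compound treatment at 37 °C | assay system = CHO-XBP1 cells stably carrying IRE1-XBP1-driven luciferase reporter | input = 1000 cells per well | detection = luciferase luminescence | dosing = single point, 20 µM final compound, 1% DMSO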
CHOP UPR activ: activators of apoptotic arm of unfolded protein response (CHOP). CHO-CHOP luciferase reporter, UPR activation, luminescence; percent of tunicamycin response over DMSO baseline. AID 449763. 330,000 tested, 0.34% active. activation, % at 10 µM;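 active = at 10 µM dose, activation of 40% or more, normalized to positive control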;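 also: 100% = tunicamycin at 10 µg/mL and 0% = DMSO alone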
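System: CHO CHOP reporter cells. Amount: 500 cells per well. Buffer or medium: F12 medium, 10% FBS. Compound dosing: one dose, 10 µM in 0.5% DMSO. Incubation: 6 h compound exposure at 37 °C after overnight seeding. Technique: Steady-Glo luciferase luminescence. Benchmarks: tunicamycin and DMSO controls.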
Mdm2-MdmX inh: human Mdm2/MdmX binding inhibition; SaOS-2 split-luciferase Mdm2/MdmX complementation, luminescence; inhibition, % at 8 µM; 330,000 tested, 3% active; AID 485346;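 active = inhibition of at least 50% at 8 µM in the primary screen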
Target sequence (O15151 whole entry, looked up): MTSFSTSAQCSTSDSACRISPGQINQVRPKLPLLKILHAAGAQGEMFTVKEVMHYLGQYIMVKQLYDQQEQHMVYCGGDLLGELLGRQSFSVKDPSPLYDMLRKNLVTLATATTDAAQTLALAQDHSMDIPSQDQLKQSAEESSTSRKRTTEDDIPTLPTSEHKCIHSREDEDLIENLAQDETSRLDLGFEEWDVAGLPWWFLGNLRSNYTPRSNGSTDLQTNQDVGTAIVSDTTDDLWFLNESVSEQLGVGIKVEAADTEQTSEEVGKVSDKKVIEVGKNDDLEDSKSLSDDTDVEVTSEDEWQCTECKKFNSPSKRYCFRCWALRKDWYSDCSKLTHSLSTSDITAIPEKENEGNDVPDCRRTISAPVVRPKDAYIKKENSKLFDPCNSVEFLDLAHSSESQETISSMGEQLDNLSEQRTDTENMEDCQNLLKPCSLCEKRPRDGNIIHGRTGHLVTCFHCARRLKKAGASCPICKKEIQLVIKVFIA
Target sequence (Q00987 whole entry, looked up): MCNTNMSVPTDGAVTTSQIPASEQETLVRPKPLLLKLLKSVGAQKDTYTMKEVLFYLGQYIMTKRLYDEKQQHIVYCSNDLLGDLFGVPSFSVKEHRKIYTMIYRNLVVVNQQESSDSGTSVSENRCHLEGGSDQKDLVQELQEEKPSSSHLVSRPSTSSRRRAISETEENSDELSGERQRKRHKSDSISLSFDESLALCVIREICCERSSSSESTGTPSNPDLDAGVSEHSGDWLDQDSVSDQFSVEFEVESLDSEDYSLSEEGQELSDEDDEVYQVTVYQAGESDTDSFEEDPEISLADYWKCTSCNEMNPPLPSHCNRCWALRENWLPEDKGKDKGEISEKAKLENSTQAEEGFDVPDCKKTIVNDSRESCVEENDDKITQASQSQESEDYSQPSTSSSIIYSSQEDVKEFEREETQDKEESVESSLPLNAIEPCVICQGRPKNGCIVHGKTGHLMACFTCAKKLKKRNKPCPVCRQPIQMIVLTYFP
Beta cell apopt: beta cell apoptosis inhibition | INS-1E cytokine-induced death, ATP luminescence, 48 h; percent of positive-control rescue, neutral wells zero | AID 435005 | 300,000 tested, 0.8% active | protection from apoptosis, % (test concentration not listed);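 active = Every replicate reaches about 75%, or at least half do and their mean reaches it too, limit read from the data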;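 also: 0% = cytokine-treated negative control wells and 100% = positive control rescue; higher means more ATP so stronger rescue from cytokine killing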
CSC inhib: blocks cancer stem cells; cancer stem cell-like cells viability, luminescence; inhibition, % at 7.5 µM; 300,000 tested, 1.1% active; in the data active = inhibition above about 75%; tested in HMLE shEcad cells
Mdm2-MdmX conf: confirmation of human Mdm2/MdmX interaction inhibitors; shares compounds with Mdm2-MdmX inh; Mdm2-MdmX binding, luminescent assay; inhibition, % at 8 µM; 10,000 tested, 55% active; AID 489028; in the data active = inhibition above about 40%
FLuc counter: full-length luciferase inhibition in Mdm2/MdmX counter-screen | shares compounds with Mdm2-MdmX inh | inhibition, % at 8 µM | AID 504607 | 6,200 tested, 77% active | SaOS-2 full-length luciferase counterscreen, luminescence;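 active = mean inhibition at 8 µM reaching about 37%, which flags the compound as non-specific, limit read from the data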;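 also: p53-null SaOS-2 cells with luciferase driven by a doxycycline-inducible promoter; compound on cells about two nights before reading with doxycycline added after day one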
Active calls of the source: *; / = no result shown.

SMILES | T cruzi repl | XBP1 UPR activ | CHOP UPR activ | Mdm2-MdmX inh | Beta cell apopt | CSC inhib | Mdm2-MdmX conf | others
CCN(CC)CCOC(=O)c1ccc(NC(=O)c2cn(-c3ccccc3)nc2-c2cccs2)cc1 | / | 29.9 | 17.0 | 50.4* | / | / | 38.9 | FLuc counter=101.0*
COc1cccc(NC(=O)CSc2nc3ccccc3nc2N2CCCC2)c1 | -3.8 | 1.0 | 4.8 | 63.8* | -2.0 | 2.8 | 2.5
CCN1CCN(S(=O)(=O)c2ccc(OC)cc2)CC1 | -2.4 | -4.6 | 1.8 | 13.7 | / | -8.1 | /
Cc1c(Cl)cccc1NC(=O)CCC(=O)N/N=C/c1ccc[nH]1 | -2.1 | -1.6 | 0.1 | 55.0* | -3.6 | 38.4 | 41.3* | FLuc counter=42.0*
Cc1nnc(N2CCCC(C(=O)NCc3ccc(OC(C)C)cc3)C2)c2nn(-c3ccccc3)c(C)c12 (stereo not drawn) | 25.5 | -4.7 | 2.2 | 51.5* | 17.9 | -10.8 | 2.6
COc1cc(CNc2ccc3[nH]c(=O)[nH]c3c2)ccc1OCc1ccccc1F | -47.0 | 0.9 | 13.8 | 4.6 | -2.6 | 10.8 | /
Cc1sc2ncnc(NCCCN3CCCC3=O)c2c1C | -8.0 | 2.6 | -0.2 | 7.7 | 3.7 | -3.5 | /
Fc1ccc(Nc2nc(N3CCOCC3)c3ccccc3n2)cc1 | 39.0 | 3.4 | -5.0 | 51.6* | 19.2 | / | 28.9
O=c1c2c3c(sc2n(CCN2CCOCC2)c(=O)n1Cc1ccco1)CCCCC3 | 33.9 | -0.7 | -2.9 | 0.1 | / | 34.7 | /
COc1ccc(Nc2nc(-c3cccc([N+](=O)[O-])c3)nc3ccccc23)c(OC)c1 | 42.1 | 0.7 | -0.5 | 38.8 | -2.2 | / | /
CCN(C[C@H]1N[C@@](C)(C(=O)OC)[C@H]2C(=O)N(C)C(=O)[C@@H]12)S(=O)(=O)c1ccc(OC)cc1 | / | -3.3 | 0.7 | 10.1 | / | / | /
O=C(NCc1ccc(F)cc1)C(=O)Nc1nc(C23CC4CC(CC(C4)C2)C3)cs1 | 24.8 | 1.7 | 3.1 | 58.8* | 30.9 | 75.1* | 29.9
CCOC(=O)c1cc(-c2cc(OC)c(OC)c(OC)c2)nc2c1c(=O)[nH]c(=O)n2Cc1ccccc1 | 44.5 | 14.7 | 6.9 | 57.3* | 12.6 | 8.9 | 56.1* | FLuc counter=86.3*
Oc1ccc(Br)cc1-c1cc(-c2ccc(Cl)cc2)n[nH]1 | -24.4 | 5.6 | 1.5 | 85.4* | 91.9* | 53.2 | 32.5 | FLuc counter=5.5
CCOC(=O)c1cn2nc(Oc3cccc(C(F)(F)F)c3)ccc2n1 | -25.0 | -2.8 | -1.3 | 9.2 | -3.8 | -6.1 | /
COc1ccc(C(=O)N(C)CCCC2CCCC2)cc1OC1CCN(C(C)=O)CC1 | 38.9 | 1.4 | 3.9 | 1.9 | -2.2 | 21.8 | /
CC(=O)NC(=S)Nc1ccc(NC(=S)NC(=O)/C=C/c2ccco2)cc1 | -5.2 | 7.4 | 0.4 | 73.5* | 20.9 | 5.6 | 64.8* | FLuc counter=35.0
Cc1cccc(/C=N/n2c(C3CCCCC3)n[nH]c2=S)c1 | -9.3 | 3.7 | 1.9 | 7.4 | / | / | /
Oc1ccc(/C=N/Nc2ccnc3cc(Cl)ccc23)c(O)c1 | -20.5 | 1.6 | 10.0 | 27.1 | 21.4 | 10.1 | /
COc1ccc(C2=Nn3c(nnc3-c3cccnc3)SC2)cc1OC | -8.1 | 15.2 | 0.6 | 51.2* | 7.8 | -23.1 | 22.5
CC1(C(=O)NCc2ccccn2)C=CCN1C(=O)c1ccccc1 (stereo not drawn) | -3.7 | -1.3 | -0.5 | 14.9 | 0.0 | 11.7 | /
Cc1ccc(N(C(=O)Cn2nnc(-c3ccccc3)n2)C(C(=O)NC2CCCCC2)c2ccccn2)cc1C (stereo not drawn) | 8.3 | -1.1 | 0.7 | 22.1 | / | 5.9 | /
COc1ccc2c(c1)c1nc3ccccc3nc1n2CC(=O)OC(C)C | 3.5 | 22.0 | 10.1 | 57.8* | 20.3 | -8.5 | 15.7
C/C(=N\NC(=O)c1nnn(-c2nonc2N)c1-c1ccc2c(c1)OCO2)c1ccccc1 | -16.7 | -3.2 | 2.2 | 17.6 | -2.0 | 2.4 | /
CCOC(=O)C1=c2/c(=C/c3ccncc3)c(N)c(C(=O)OC)n2C(=O)C(c2ccncc2)S1 (stereo not drawn) | 12.4 | 1.0 | 0.1 | 19.1 | 4.6 | 5.4 | /
SMILES | T cruzi repl | XBP1 UPR activ | CHOP UPR activ | Mdm2-MdmX inh | Beta cell apopt | CSC inhib | Mdm2-MdmX conf | others
Cc1cc(-c2nnc(CSc3nnc(NC(=O)c4ccc(C(C)(C)C)cc4)s3)o2)ccc1[N+](=O)[O-] | -28.7 | 0.7 | 3.3 | 59.4* | 23.4 | 2.5 | 6.8
C/C(=N\NC(=O)c1nnn(-c2nonc2N)c1-c1ccccc1)c1ccccc1O | 60.9* | -3.4 | -0.6 | 81.6* | 89.7* | / | 83.8* | FLuc counter=51.2*
C=C(C(=O)c1ccccc1)C(C)CC(=O)c1ccccc1 (stereo not drawn) | -75.6 | -4.9 | 3.2 | 64.2* | -28.0 | 31.5 | 61.0* | FLuc counter=32.4
CN(CCn1ccnc1)Cc1cn(Cc2ccccc2)nc1-c1ccc2c(c1)OCO2 | 15.5 | -1.2 | 0.1 | -1.1 | -1.3 | 9.8 | /
CN(C)C1=NCCN1CCc1cccc(F)c1 | -13.4 | 0.4 | -1.6 | 0.6 | -5.9 | -10.2 | /
COc1ccc(OCC(=O)Nc2ccccc2N2CCCCC2)cc1 | 25.9 | 4.0 | 2.6 | 60.8* | 8.8 | 60.7 | 76.0* | FLuc counter=59.1*
Cc1ccc(C(=O)c2cc([N+](=O)[O-])ccc2N2CCOCC2)cc1C | -50.6 | 2.2 | -0.1 | 51.4* | -3.7 | 66.6 | 61.5* | FLuc counter=60.4*
COc1cccc(CNCCO)c1OCc1ccc(Cl)cc1 | -10.6 | -0.3 | -2.1 | 32.8 | -0.1 | / | /
O=C(c1cc(C2CC2)nn1-c1ccccc1)N1CCN(S(=O)(=O)c2cccc(F)c2)CC1 | / | 0.7 | 1.0 | 10.1 | -8.7 | 5.7 | /
CC(C)COCC(CN(Cc1ccccc1)c1ccccc1)N1CCCC1 (stereo not drawn) | 2.2 | -7.8 | 0.9 | 59.9* | 5.8 | 10.2 | 33.5
NC1=NC(=O)C(Cc2cc(Cl)ccc2Cl)S1 (stereo not drawn) | -2.0 | 0.7 | 2.9 | 20.4 | -13.9 | -10.2 | /
